Experimental data collected from several papers.
Protocols differ between the studies behind these lines.
Target: Dual specificity testis-specific protein kinase 1 (TESK1, Homo sapiens, UniProt Q15569)

Structure (SMILES) | observed | technique | concentration | remaining binding [%]
CN(C)CC#Cc1ccc(OCCCc2sc(N3CCc4cccc(C(=O)Nc5nc6ccccc6s5)c4C3)nc2C(=O)O)c(F)c1 | cell-free assay | competition with immobilised ligand | 1 µM | 100
O=C(Nc1c[nH]nc1C(=O)NC1CCNCC1)c1cc(F)cc(F)c1 | binding | competition with immobilised ligand | 1 µM | 100
N[C@@H]1CCN(c2nccc(-c3cnn4ncccc34)n2)C1 | binding | – | 1 µM | 100
COc1cnc(Nc2cccc(S(N)(=O)=O)c2)nc1N1CCN(c2ccccc2)C(=O)C1 | binding | competition with immobilised ligand | 1 µM | 96
O=C(Nc1cnc(Oc2ccc(F)cc2)nc1)N1CCc2ncccc2[C@@H]1c1ccc(F)cc1 | cell-free assay | competition with immobilised ligand | 1 µM | 91
C[C@@H](c1ccc(-n2cnc3c(N)ncnc32)cc1)N1CCc2nn(C)c(Cc3ccccc3)c2C1=O | binding | competition with immobilised ligand | 0.1 µM | 87
CCS(=O)(=O)c1cc2cc(C[C@@](O)(CC(C)(C)c3ccc(F)cc3C(N)=O)C(F)(F)F)[nH]c2cn1 | cell-free assay | competition with immobilised ligand | 1 µM | 77
C[C@H]1CCN(c2nccc(-c3cnn4ncccc34)n2)C1 | binding | – | 1 µM | 100
O=C(c1ccc(Nc2ncc(Cl)c(-c3cc4ccccc4s3)n2)cc1)N1CCC(N2CCCC2)CC1 | binding | competition with immobilised ligand | 1 µM | 81
CCCOc1ccc([C@H]2[C@H](C(=O)O)[C@@H](c3ccc4c(c3)OCO4)CN2CC(=O)Nc2c(CC)cccc2CC)cc1 | cell-free assay | competition with immobilised ligand | 1 µM | 89
O=C(c1ccc(Nc2ncc(Cl)c(-c3ccc(Cl)s3)n2)cc1)N1CCC(N2CCCC2)CC1 | binding | competition with immobilised ligand | 1 µM | 99
COc1ncc2cc3ccccc3nc2c1C#N | cell-free assay | competition with immobilised ligand | 5 µM | 94
F[C@@H]1CCN(c2nccc(-c3cnn4ncccc34)n2)C1 | binding | – | 1 µM | 67
COc1cnc(Nc2cccc(S(N)(=O)=O)c2)nc1N1CCN(c2ccccc2)CC1 | binding | competition with immobilised ligand | 1 µM | 100
CN(C)c1nccc(-c2cnc3ncccn23)n1 | binding | – | 1 µM | 90
O=C(N[C@H]1CCCCC/C=C\C2C[C@@]2(C(=O)O)NC(=O)[C@@H]2C[C@@H](Oc3ccncc3)CN2C1=O)OC1CCCC1 (some centres unmarked) | binding | competition with immobilised ligand | 1 µM | 97
CN(C)c1ncc(F)c(-c2cnn3ncccc23)n1 | binding | – | 1 µM | 100
Cc1cnc(Nc2ccc(C(=O)N3CCC(N4CCCC4)CC3)cc2)nc1-c1cc2ccccc2s1 | binding | competition with immobilised ligand | 1 µM | 72
COc1ccnn2ncc(-c3ccnc(N(C)C)n3)c12 | binding | – | 1 µM | 100
Cc1cc(NC(=O)c2cccc(S(F)(F)(F)(F)F)c2)cc(-n2ccn3nc(-c4cccnc4)cc23)c1 | cell-free assay | competition with immobilised ligand | 1 µM | 91.7
